The values that follow come from ChEMBL document CHEMBL1828577, “Design and synthesis of some new thiophene, thienopyrimidine and thienothiadiazine derivatives of antipyrine as potential antimicrobial agents” (2011).

≈ marks a conversion by molar mass, not a printed value. Calls of active or inactive are those of the source.

Broadly, the MIC is the smallest concentration in the dilution series that meets the test's criterion for growth inhibition. Higher therefore signals weaker potency.

Common to all, as to assay type: functional
The subject of test [1] is Syncephalastrum racemosum. Kind of test: Antifungal activity against Syncephalastrum racemosum RCMB 052003 at 30 mg/ml after 3 to 4 days by agar well diffusion method. The note with it: read-out: DIZ. On the technique in general: In agar diffusion tests the substance spreads into inoculated agar from a disc or well.
Test [2] concerns Syncephalastrum racemosum. In words: Antifungal activity against Syncephalastrum racemosum RCMB 052003 at 10 mg/ml after 3 to 4 days by agar well diffusion method. As to conditions: for zone of inhibition at 10000 µg/mL: read-out: DIZ. In a few lines:
(§1)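 Agar well diffusion on Sabouraud dextrose agar (glucose–peptone–agar 40:10:15). Culture grown in Sabouraud broth for 3-4 days to 10^5 CFU mL⁻¹; 0.1 mL spread per plate. Wells sealed at the bottom with 0.8% soft agar, then loaded with 100 µl sample at 10 mg mL⁻¹ in DMSO; DMSO control. Incubated at 30 °C for 3–4 days. Zone caliper-read three times; triplicate tests; mean ± SD.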

The subject of test [3] is Bacillus subtilis. In words: Antibacterial activity against Bacillus subtilis RCMB 000107 at 10 mg/ml after 24 hrs by agar well diffusion method. As to conditions: RCMB 000107, 24 h, read-out: DIZ. In a few lines:
(§2)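 Agar well diffusion on nutrient agar (tryptone 1%, yeast extract 0.5%, NaCl 0.5%, agar 1%, pH 7.0). Plates spread with centrifuged pellets from a 24 h culture (about 10^4-10^6 CFU/ml). 100 µl of sample at 10 mg/mL in DMSO per 6 mm well, DMSO control. Incubated at 37 °C for 24 h. Inhibition zone diameter (mm) caliper-read three times; test run three times; mean ± SD.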

Test [4] relates to Candida albicans. In words: Antifungal activity against Candida albicans RCMB 052002 after 3 to 4 days by two fold serial dilution method. In a few lines:
(§3)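 MIC by agar plate method. Two-fold serial dilutions in Sabouraud dextrose broth, autoclaved at 121 °C for 25 min; DMSO control. Loop of culture diluted to 10⁵–10⁶ CFU mL⁻¹. Incubated at 30 °C for 3–4 days, then colonies counted. MIC taken as the lowest concentration fully inhibiting growth relative to control, ignoring a single colony or faint haze.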

The test system of test [5] is Bacillus subtilis. In words: Antibacterial activity against Bacillus subtilis RCMB 000107 after 24 hrs by two fold serial dilution method. As to conditions: RCMB 000107, 24 h. In a few lines:
(§4)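 MIC by agar plate method. Two-fold serial dilutions in nutrient broth (beef extract 5 g, peptone 10 g per litre, pH 7.0), autoclaved at 121 °C for 25 min; DMSO control. Loop inoculum diluted to 10⁵–10⁶ CFU mL⁻¹. Incubated at 37 °C for 24 h, then colonies counted. MIC taken as the lowest concentration giving complete inhibition, ignoring a single colony or faint haze.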

The test system of test [6] is Geotrichum candidum. Kind of test: Antifungal activity against Geotrichum candidum RCMB 052006 after 3 to 4 days by two fold serial dilution method. Summed up: as §3
For test [7], the system named is Escherichia coli. In words: Antibacterial activity against Escherichia coli RCMB 000103 at 10 mg/ml after 24 hrs by agar well diffusion method. The note with it: for zone of inhibition at 10000 µg/mL: RCMB 000103, 24 h, read-out: DIZ. Summed up:
as §2

Test [8] deals with Syncephalastrum racemosum. Kind of test: Antifungal activity against Syncephalastrum racemosum RCMB 052003 after 3 to 4 days by two fold serial dilution method. In a few lines:
as §3

For test [9], the system named is Staphylococcus aureus. In words: Antibacterial activity against Staphylococcus aureus RCMB 000106 after 24 hrs by two fold serial dilution method. As to conditions: RCMB 000106, 24 h. Summed up: as §4
Test [10] concerns Escherichia coli. In words: Antibacterial activity against Escherichia coli RCMB 000103 after 24 hrs by two fold serial dilution method. As to conditions: RCMB 000103, 24 h. In a few lines:
as §4

The subject of test [11] is Geotrichum candidum. In words: Antifungal activity against Geotrichum candidum RCMB 052006 at 10 mg/ml after 3 to 4 days by agar well diffusion method. The note with it: for zone of inhibition at 10000 µg/mL: read-out: DIZ. Summed up:
as §1

Test [12] concerns Aspergillus fumigatus. In words: Antifungal activity against Aspergillus fumigatus RCMB 002003 at 10 mg/ml after 3 to 4 days by agar well diffusion method. The note with it: read-out: DIZ. In a few lines:
as §1

In test [13] the test system is Candida albicans. Kind of test: Antifungal activity against Candida albicans RCMB 052002 at 10 mg/ml after 3 to 4 days by agar well diffusion method. As to conditions: for zone of inhibition at 10000 µg/mL: read-out: DIZ. In a few lines: as §1
Test [14] deals with Pseudomonas aeruginosa. Kind of test: Antibacterial activity against Pseudomonas aeruginosa RCMB 000102 after 24 hrs by two fold serial dilution method. As to conditions: RCMB 000102, 24 h. In a few lines:
as §4

In test [15] the test system is Staphylococcus aureus. Kind of test: Antibacterial activity against Staphylococcus aureus RCMB 000106 at 10 mg/ml after 24 hrs by agar well diffusion method. As to conditions: RCMB 000106, 24 h, read-out: DIZ. Summed up:
as §2

Test [16] relates to Aspergillus fumigatus. In words: Antifungal activity against Aspergillus fumigatus RCMB 002003 after 3 to 4 days by two fold serial dilution method. In a few lines: as §3
Test [17] relates to Pseudomonas aeruginosa. Kind of test: Antibacterial activity against Pseudomonas aeruginosa RCMB 000102 at 10 mg/ml after 24 hrs by agar well diffusion method. As to conditions: for zone of inhibition at 10000 µg/mL: RCMB 000102, 24 h, read-out: DIZ. Summed up: as §2

In the case of `Clc1ccccc1C(c1ccccc1)(c1ccccc1)n1ccnc1` [CLOTRIMAZOLE], the zone of inhibition at 30000 µg/mL in test [1] was found to be 20 mm.
With `CCOC(=O)c1c(Nc2c(C)n(C)n(-c3ccccc3)c2=O)csc1N`, the zone of inhibition at 10000 µg/mL was 18.2 mm in test [2]; 25.3 mm in test [3]; 23.8 mm in test [7]; 22 mm in [11]; 22.1 mm in test [12]; 16.4 mm in test [13]. The zone of inhibition at 10000 µg/mL was 20.2 mm in test [15] and 20.8 mm in test [17]. Moreover, the MIC was determined as 78 µg/mL (≈ 209 µM) in test [4]; 19 µg/mL (≈ 51 µM) in test [5]; 39 µg/mL (≈ 105 µM) in test [6]; 39 µg/mL (≈ 105 µM) in test [8]; 39 µg/mL (≈ 105 µM) in [9]; 19 µg/mL (≈ 51 µM) in test [10]. Besides, the minimal inhibitory concentration (MIC) worked out at 39 µg/mL (≈ 105 µM) in test [14] and 19 µg/mL (≈ 51 µM) in test [16].
For the compound `Cc1c(NC(=O)CC(=O)C(=O)NN)c(=O)n(-c2ccccc2)n1C`, the zone of inhibition at 10000 µg/mL in test [2] was determined as 13.4 mm; in [3], 14.4 mm; in test [11], 13.4 mm; in [12] it was 11.2 mm; in test [15], 17.2 mm. In addition, the “diameter of the inhibition zone (DIZ)” value in test [7], in test [13] and in [17] was “inactive” throughout.
For the compound `CCOC(=O)C(=O)CC(=O)Nc1c(C)n(C)n(-c2ccccc2)c1=O`, the “diameter of the inhibition zone (DIZ)” value in [2], in test [7] and in [17] was “inactive” each time. For the same compound, the zone of inhibition at 10000 µg/mL turned out to be 16.2 mm in test [3]; 13.4 mm in [11]; 11.1 mm in test [12]; 10.6 mm in [13]; 16.3 mm in test [15].
For the compound `Cc1c(NC(=O)/C=C/c2cccs2)c(=O)n(-c2ccccc2)n1C`, the “diameter of the inhibition zone (DIZ)” value in test [2], in test [7], in test [11] and in [17] was “inactive” in each case. Moreover, the zone of inhibition at 10000 µg/mL in test [3] came out at 11.2 mm; in test [12] it was 14.2 mm; in test [13] it was 13.4 mm; in test [15], 11 mm.
With `Cc1c(Nc2csc(N)c2C#N)c(=O)n(-c2ccccc2)n1C`, the zone of inhibition at 10000 µg/mL was 18.9 mm in test [2]; 27.2 mm in test [3]; 24.4 mm in test [7]; 22.4 mm in test [11]; 24.3 mm in test [12]; 17.2 mm in [13]. In addition, the zone of inhibition at 10000 µg/mL in [15] turned out to be 23.9 mm; in test [17], 22.8 mm. For the same compound, the MIC in [4] was 39 µg/mL (≈ 120 µM); in test [5], 9.5 µg/mL (≈ 29.2 µM); in [6] it was 19 µg/mL (≈ 58.4 µM); in [8], 39 µg/mL (≈ 120 µM); in test [9], 19 µg/mL (≈ 58.4 µM); in test [10] it was 19 µg/mL (≈ 58.4 µM). Besides, the minimal inhibitory concentration (MIC) came to 39 µg/mL (≈ 120 µM) in test [14] and 19 µg/mL (≈ 58.4 µM) in test [16].
On to `Cc1c(Nc2csc3ncnc(N)c23)c(=O)n(-c2ccccc2)n1C`, for which the zone of inhibition at 10000 µg/mL is 13.4 mm in test [2]; 15.2 mm in [3]; 10.4 mm in test [7]; 12.8 mm in [11]; 12.5 mm in test [12]; 11 mm in test [13]. For the same compound, the zone of inhibition at 10000 µg/mL in test [15] worked out at 13.9 mm. Also, the “diameter of the inhibition zone (DIZ)” value in test [17] was “inactive”.
